Most compounds without a hit are left out; they make up all but 2.7% or so of the library.
MC4R antag cAMP = MC4R antagonists of cAMP signaling, primary screen, cell-based, TR-FRET, antagonist arm of biased-ligand search; MC4R-expressing cells, MTII-stimulated cAMP, LANCE TR-FRET; inhibition, % at 6.5 µM; hit rate 0.48% among 360,000; AID 540295, 2011;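 active means inhibition above its plate's cutoff, the mean of tested wells on that plate plus 3 SD, cut at about 29% in these data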;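 further: 0% = Melanotan II alone and 100% = Melanotan II plus saturating MCL0020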
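System: U2OS cells stably expressing human melanocortin 4 receptor (MC4R). Reagent: Melanotan II challenge after compound preincubation. Doses: 6.5 µM. Times: 30-min compound, 1-h challenge, 1-h detection, room temperature. Measured by: TR-FRET with Eu-cAMP and labeled anti-cAMP, 671 nm. Replicates: singlicate.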
PG9 binder = binders of HIV-1 gp120 antibody PG9, primary screen, biochemical, TR-FRET | HIV-1 gp120 / PG9 antibody interaction | TR-FRET gp120-PG9 antibody binding | inhibition, % at 6.7 µM | hit rate 0.43% among 360,000 | AID 624416, 2012; in the data active means inhibition above about 8.5%
NR2E3 ag-1 = inhibitors of NR2E3-RetCOR corepressor binding, primary screen, NR2E3 agonist project, biochemical, TR-FRET, GST-NR2E3, biotin-RetCOR; 1536-well; hit rate 0.12% among 320,000; inhibition of corepressor binding, % at 4.78 µM; Photoreceptor-specific nuclear receptor (Homo sapiens), Q9Y5X4; AID 2300, 2010;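 active means percent inhibition above the cutoff of mean plus 3 SD of all tested compounds, set per screening campaign, cut at about 20% in these data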;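 further: 0% = DMSO wells and 100% = biotin wells as full block of FRET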
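Format: 1536-well format; test system: GST-NR2E3 and biotin-RetCOR proteins; read-out basis: percent inhibition of TR-FRET ratio; timing: 5 h incubation at 4 °C; detection: time-resolved FRET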
Rev-erbA mod = modulators of Rev-erb alpha DNA binding, primary screen, biochemical, FITC-DNA, fluorescence polarization, uHTS; activity, % at 10 µM; hit rate 0.79% among 370,000; AID 1259318, 2017; Rev-erbα–FITC-DNA binding, 90 min; Nuclear receptor subfamily 1 group D member 1 (Homo sapiens), P20393;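 active means activity above about 14%, limit read from the data; passing the limit was not always enough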;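 further: 0% = DMSO wells with 35 nM protein and 100% = DMSO wells with 750 nM protein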
NR2E3 ag-2 = NR2E3 agonists in two-hybrid cells, primary screen, cell-based, luminescence, CHO-S, Gal4-NCOR/VP16-NR2E3 | luciferase | hit rate 0.35% among 360,000 | inhibition of corepressor binding, % at 3.98 µM;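 active means inhibition above the mean of all tested compounds plus 3 SD, cut at about 70% in these data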;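 further: 0% = DMSO with NR2E3 transfected cells and 100% = cells lacking NR2E3 construct; higher means lower luciferase signal from less NR2E3 corepressor binding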
MC4R ag barr = MC4R agonists recruiting beta-arrestin, primary screen, cell-based, luminescence, agonist arm of biased-ligand search; Melanocortin receptor 4 (Homo sapiens), P32245; hit rate 0.98% among 360,000; activation, % at 8.9 µM; U2OS MC4R beta-arrestin complementation; percent of melanotan II response, DMSO zero;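 active means activation above a per-plate cutoff, the mean activation of sample wells on that plate plus 3 SD, cut at about 8% in these data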
MC4R barr conf = MC4R beta-arrestin agonists, retest, confirmation, cell-based, luminescence, U2OS; activation, % at 8.9 µM; hit rate 31% among 2,400; U2OS MC4R beta-arrestin recruitment; scaled DMSO 0%, Melanotan II 100%; AID 602192, 2012; shares compounds with MC4R ag barr;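 active means mean activation across replicates above the hit cutoff set in the earlier primary screen, cut at about 8% in these data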
MOR-DOR barr ag = agonists of MOR-DOR heterodimerization, counter-screen for MC4R biased agonist project, cell-based, luminescence; shares compounds with MC4R ag barr; U2OS PathHunter beta-arrestin, beta-gal luminescence; percent of deltorphin B response, DMSO zero; activation, % at 9.2 µM; hit rate 5.8% among 2,400;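 active means mean activation across replicates exceeds the hit threshold derived in the earlier primary screen, cut at about 18% in these data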;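 further: 100% = deltorphin B at 0.9 µM final and 0% = DMSO alone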
Target sequence (P35372 whole entry, looked up): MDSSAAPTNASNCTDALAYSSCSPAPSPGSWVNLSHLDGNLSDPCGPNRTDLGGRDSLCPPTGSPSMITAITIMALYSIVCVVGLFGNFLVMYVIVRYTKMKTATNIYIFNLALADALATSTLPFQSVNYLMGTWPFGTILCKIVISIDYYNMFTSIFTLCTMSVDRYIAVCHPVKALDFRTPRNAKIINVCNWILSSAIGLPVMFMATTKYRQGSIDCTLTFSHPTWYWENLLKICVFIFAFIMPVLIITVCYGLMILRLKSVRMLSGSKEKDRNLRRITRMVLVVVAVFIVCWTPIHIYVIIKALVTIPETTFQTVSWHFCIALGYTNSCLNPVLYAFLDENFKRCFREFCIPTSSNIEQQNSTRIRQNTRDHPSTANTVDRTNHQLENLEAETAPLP
Target sequence (P41143 whole entry, looked up): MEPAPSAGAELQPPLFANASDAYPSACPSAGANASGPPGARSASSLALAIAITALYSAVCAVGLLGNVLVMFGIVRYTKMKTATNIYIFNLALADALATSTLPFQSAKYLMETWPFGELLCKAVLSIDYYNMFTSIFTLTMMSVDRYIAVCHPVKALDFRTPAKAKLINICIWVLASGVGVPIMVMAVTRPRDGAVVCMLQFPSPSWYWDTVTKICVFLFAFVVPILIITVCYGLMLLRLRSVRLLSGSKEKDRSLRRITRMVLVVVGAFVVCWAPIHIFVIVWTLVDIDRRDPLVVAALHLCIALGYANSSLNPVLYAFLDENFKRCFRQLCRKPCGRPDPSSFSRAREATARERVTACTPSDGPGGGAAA
PG9 bind confirm = binders of anti-gp120 antibody PG9, confirmation, biochemical, TR-FRET; shares compounds with PG9 binder; TR-FRET PG9 antibody binding; inhibition, % at 6.7 µM; hit rate 90% among 1,500; AID 651571, 2012; in the data active means inhibition above about 9%
PGV04 counter = binders of control antibody PGV04, counter-screen for PG9 antibody binder project, biochemical, TR-FRET, distinct HIV envelope site. inhibition, % at 6.7 µM. shares compounds with PG9 binder. hit rate 95% among 1,500. TR-FRET PGV04 antibody-gp120 binding; in the data active means inhibition above about 9.5%
Rev-erbA confirm = modulators of Rev-erb alpha DNA binding, confirmation, biochemical, FITC-DNA, fluorescence polarization, single point. shares compounds with Rev-erbA mod. 90 min. activation, % at 25 µM. hit rate 61% among 3,000;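 active means activation at or above a set limit, or at least 3 SD above the negative control mean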;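 further: 0% = 35 nM protein with DMSO and 100% = 750 nM protein high control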
RORg counter = modulation of RORgamma DNA binding, dose response, counter-screen for Rev-erb alpha modulator project, biochemical, fluorescence polarization, FITC-DNA; hit rate 8% among 910; shares compounds with Rev-erbA mod; IC50, µM; purified RORgamma protein-FITC-DNA binding;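 active means Compounds whose fitted half-maximal concentration for disrupting protein-DNA binding is below 10 micromolar; the record names Rev-erb in its text, so the target is in doubt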
An asterisk follows results filed as active.

Screening Cc1ccc(S(=O)(=O)CCC(=O)OCC(=O)NCc2ccccc2)cc1 returned MC4R antag cAMP 22, PG9 binder -2, NR2E3 ag-1 3, Rev-erbA mod -6, NR2E3 ag-2 -9 and MC4R ag barr 0.
COc1nc2c(C)cccc2cc1-c1noc(-c2ccco2)n1 was read as MC4R antag cAMP 3, PG9 binder 6, NR2E3 ag-1 1, Rev-erbA mod 20*, NR2E3 ag-2 -13, MC4R ag barr 14*, MC4R barr conf 5, MOR-DOR barr ag 2 and Rev-erbA confirm 15.
`O=C1N/C(=N/N=C/c2ccco2)SC1Cc1ccccc1` (centres undefined) gave MC4R antag cAMP 7, PG9 binder -2, NR2E3 ag-1 0, Rev-erbA mod -4, NR2E3 ag-2 -15 and MC4R ag barr -2.
Screening NNc1nc2ccc(F)cc2s1 returned MC4R antag cAMP 8, PG9 binder -4, NR2E3 ag-1 -4, Rev-erbA mod 3, NR2E3 ag-2 -130 and MC4R ag barr 2.
`Cc1ccc(OCCC(=O)Nc2ccc(C)c(S(=O)(=O)N3CCOCC3)c2)cc1` gave MC4R antag cAMP 7, PG9 binder -2, NR2E3 ag-1 1, Rev-erbA mod 0, NR2E3 ag-2 -16 and MC4R ag barr 0.
For O=C(Nc1cc(-c2nc3ccccc3s2)ccc1Cl)c1ccc2c(c1)OCO2 the results were MC4R antag cAMP 6, PG9 binder 1, NR2E3 ag-1 -2, Rev-erbA mod 28*, NR2E3 ag-2 -36, MC4R ag barr 24*, MC4R barr conf 21*, MOR-DOR barr ag 2 and Rev-erbA confirm 1.
For Cn1c(SCC(=O)Nc2ccc3[nH]c(=O)[nH]c3c2)nnc1-c1ccccc1 the results were MC4R antag cAMP -1, PG9 binder 0, NR2E3 ag-1 0, Rev-erbA mod -3, NR2E3 ag-2 -13 and MC4R ag barr -5.
`COc1ccccc1C(=O)Nc1nc2ccc(S(C)(=O)=O)cc2s1` gave MC4R antag cAMP 4, PG9 binder 19*, NR2E3 ag-1 0, Rev-erbA mod 49*, NR2E3 ag-2 -49, MC4R ag barr 14*, MC4R barr conf -1, MOR-DOR barr ag 4, PG9 bind confirm 27*, PGV04 counter 37* and Rev-erbA confirm 31*.
For CCn1c(SCC(=O)NC2CCCCC2)nc2ccccc2c1=O the results were MC4R antag cAMP 19, PG9 binder -1, NR2E3 ag-1 2, Rev-erbA mod 13, NR2E3 ag-2 -28 and MC4R ag barr 1.
For CCC(=O)N1CCc2cc(Br)cc(S(=O)(=O)N3CCCC(C(=O)NC(C)(C)C)C3)c21 (centres undefined) the results were MC4R antag cAMP 17, PG9 binder 0, NR2E3 ag-1 3, Rev-erbA mod -5, NR2E3 ag-2 -9 and MC4R ag barr 1.
For N#Cc1ccc(-c2cccnc2)nc1SCC(=O)c1ccccc1 the results were MC4R antag cAMP 8, PG9 binder -2, NR2E3 ag-1 2, Rev-erbA mod 23*, NR2E3 ag-2 -91, MC4R ag barr 11*, MC4R barr conf 7, MOR-DOR barr ag 2 and Rev-erbA confirm 30*.
`C=CCS(=O)(=O)c1nc2ccccc2s1` gave MC4R antag cAMP 17, PG9 binder -2, NR2E3 ag-1 6, Rev-erbA mod 2, NR2E3 ag-2 4 and MC4R ag barr -1.
Screening O=C(CSc1ncnc2c1oc1ccccc12)Nc1cccc(Cl)c1 returned MC4R antag cAMP 10, PG9 binder 81*, NR2E3 ag-1 3, Rev-erbA mod 430*, NR2E3 ag-2 -25, MC4R ag barr 13*, MC4R barr conf 0, MOR-DOR barr ag 5, PG9 bind confirm 81*, PGV04 counter 94*, Rev-erbA confirm 371* and RORg counter inactive.
Cc1ccc(/C=N/NC(=O)c2cccs2)o1 was read as MC4R antag cAMP 10, PG9 binder -2, NR2E3 ag-1 2, Rev-erbA mod 3, NR2E3 ag-2 -37 and MC4R ag barr 0.
COc1ccc(C(C)=O)cc1CSc1nc2ccccc2c(=O)n1-c1ccccc1 was read as MC4R antag cAMP -24, PG9 binder 4, NR2E3 ag-1 -3, Rev-erbA mod 36*, NR2E3 ag-2 -3, MC4R ag barr 16*, MC4R barr conf 3, MOR-DOR barr ag 2, Rev-erbA confirm 36* and RORg counter >40.
For COc1cc(C(=O)Nc2nnc(-c3sccc3C)s2)cc(OC)c1OC the results were MC4R antag cAMP 8, PG9 binder 8, NR2E3 ag-1 3, Rev-erbA mod 93*, NR2E3 ag-2 -33, MC4R ag barr 12*, MC4R barr conf 23*, MOR-DOR barr ag 8, Rev-erbA confirm 117* and RORg counter >40.

Screening data from PubChem.
